Assay outcomes from PubChem BioAssay.
Rows were chosen to be rich in hits. Some 1.3% of all compounds tested hit in one or more screens of this group.
LYPLA1 inh: LYPLA1 inhibitors, primary screen, counter-screen for PME1 inhibitor project, biochemical, fluorescence polarization, FP-Rh probe ABPP. AID 2174, 2009. recombinant LYPLA1. inhibition, % at 5.9 µM. actives 0.16% (n = 320,000). Acyl-protein thioesterase 1 (Homo sapiens), O75608;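 active = inhibition above the mean of all tested compounds plus 3 SD, set per campaign, cut at about 14% in these data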;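 note: inhibitors block serine hydrolase probe labeling of LYPLA1 so polarization falls; 0% = enzyme with DMSO and 100% = wells lacking LYPLA1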
PME-1 inh: PME-1 inhibitors via competitive probe labeling, primary screen, biochemical, fluorescence polarization, FP-Rh probe, HTS; Protein phosphatase methylesterase 1 (Homo sapiens), Q9Y570; recombinant PME-1; inhibition, % at 5.9 µM; actives 0.53% (n = 320,000); AID 2130, 2009;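 active = inhibition above the campaign mean of all compounds plus 3 SD, cut at about 26% in these data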;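 note: competitive labeling of PME-1 active site by serine hydrolase directed probe; 0% = PME-1 with DMSO and 100% = wells lacking PME-1 enzyme; inhibitors block probe labeling so polarization falls and inhibition rises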
LYPLA2 inh: LYPLA2 inhibitors, primary screen, counter-screen for PME1 inhibitor project, biochemical, fluorescence polarization, FP-Rh probe ABPP; recombinant LYPLA2; inhibition, % at 5.9 µM; actives 0.38% (n = 320,000);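 active = inhibition above the screen-wide mean plus 3 SD, limit set per campaign, cut at about 26% in these data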;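 note: 0% = LYPLA2 with DMSO and 100% = wells lacking LYPLA2 enzyme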
PAD4 inh: human PAD4 inhibitors, primary screen, biochemical, fluorescence polarization, 1536-well format | Protein-arginine deiminase type-4 (Homo sapiens), Q9UM07 | recombinant PAD4, RCA probe fluorescence polarization | inhibition, % at 6.36 µM | actives 0.41% (n = 330,000);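 active = percent inhibition above a cutoff equal to the mean of all tested compounds plus 3 SD, cut at about 15% in these data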;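 note: 0% = PAD4 with RCA probe and DMSO and 100% = probe without PAD4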
Target sequence (Q9UM07 whole entry, looked up): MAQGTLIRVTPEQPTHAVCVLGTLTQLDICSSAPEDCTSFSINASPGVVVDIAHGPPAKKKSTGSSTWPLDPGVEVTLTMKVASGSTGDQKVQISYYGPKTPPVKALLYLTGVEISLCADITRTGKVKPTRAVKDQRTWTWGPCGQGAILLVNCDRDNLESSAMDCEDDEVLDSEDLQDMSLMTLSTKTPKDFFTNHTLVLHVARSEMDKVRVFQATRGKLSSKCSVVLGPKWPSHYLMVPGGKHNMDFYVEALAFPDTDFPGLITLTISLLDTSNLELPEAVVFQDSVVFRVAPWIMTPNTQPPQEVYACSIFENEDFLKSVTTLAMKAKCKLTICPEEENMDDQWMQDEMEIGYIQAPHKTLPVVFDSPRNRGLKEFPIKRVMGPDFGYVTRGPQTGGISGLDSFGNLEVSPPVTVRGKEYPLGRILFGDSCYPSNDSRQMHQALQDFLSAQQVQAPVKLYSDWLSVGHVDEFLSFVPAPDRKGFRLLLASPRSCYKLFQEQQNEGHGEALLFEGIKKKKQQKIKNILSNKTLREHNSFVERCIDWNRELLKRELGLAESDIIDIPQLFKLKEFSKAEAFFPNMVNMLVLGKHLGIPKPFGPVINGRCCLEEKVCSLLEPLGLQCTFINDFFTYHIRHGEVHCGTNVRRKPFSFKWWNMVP
Fam108B counter: mouse Fam108B serine hydrolase inhibitors, primary screen, counter-screen for RBBP9 inhibitor project, biochemical, fluorescence polarization. inhibition, % at 9.51 µM. recombinant Fam108B, FP-Rh probe fluorescence polarization. actives 0.33% (n = 300,000). AID 1947, 2009;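 active = inhibition above the screen mean inhibition plus 3 SD, computed separately per campaign, cut at about 18% in these data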;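 note: inhibitors lower polarization as less probe binds the enzyme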
RBBP9 inh: human RBBP9 inhibitors, primary screen, biochemical, fluorescence polarization, FP-Rh probe, HTS; Serine hydrolase RBBP9 (Homo sapiens), O75884; recombinant RBBP9; inhibition, % at 7.94 µM; actives 0.2% (n = 220,000);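 active = inhibition above the campaign mean of all tested compounds plus 3 SD, cut at about 14% in these data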;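 note: plate controls were DMSO wells with RBBP9 for no effect and wells lacking RBBP9 protein for full effect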
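System: RBBP9 protein / Buffer or medium: Tris/NaCl buffer pH 8.0 with 0.1% Pluronic / Probe or stimulus: Serine-hydrolase probe FP-Rh, 375 nM pre-mixing / Dosing: 7.94 µM single dose, 0.794% DMSO / Times: enzyme-compound preincubation 30 min, then probe labeling 45 min, 25 °C / Technique: fluorescence polarization (mP), excitation 525 nm, emission 598 nm / Replication: singlicate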
LYPLA2 conf: LYPLA2 inhibitors, retest, confirmation, counter-screen for PME1 inhibitor project, biochemical, fluorescence polarization, FP-Rh probe ABPP | shares compounds with LYPLA2 inh | recombinant LYPLA2 | inhibition, % at 5.9 µM | actives 72% (n = 1,100);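 active = mean inhibition across replicates above the hit cutoff set in the primary screen, cut at about 26% in these data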;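 note: blocked labeling of the enzyme by serine hydrolase FP-Rh probe lowers polarization; 0% = enzyme with DMSO and 100% = wells lacking LYPLA2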
LYPLA2 ABPP: LYPLA2 inhibitors in proteome, late-stage follow-up, gel-based competitive ABPP, fluorescence, assay provider; inhibition, % at 20 µM; shares compounds with LYPLA2 inh; actives 30% (n = 150); rhLYPLA2 in mouse brain proteome, gel ABPP FP-Rh;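 active = inhibition of LYPLA2 enzyme probe labeling above about 50%, limit read from the data; inactive = inhibition below that limit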;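 note: loss of FP-Rh probe labeling of the LYPLA2 gel band measured as band density; 0% = DMSO only control band and 100% = blank gel background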
* marks the source's active call; other numbers are inactive results; / = not tested or not shown.

SMILES | LYPLA1 inh | PME-1 inh | LYPLA2 inh | PAD4 inh | Fam108B counter | RBBP9 inh | LYPLA2 conf | others
O=C(Nc1ccc2c(c1)CCC2)C1CCN(c2c3c(nc4ncnn24)CCC3)CC1 | -2 | -2 | 12 | 0 | -1 | -5 | /
COc1ccc(S(=O)(=O)N(C)C[C@H]2Oc3ccc(NC(=O)c4ccncc4)cc3C(=O)N([C@H](C)CO)C[C@@H]2C)cc1 | / | / | / | -1 | / | / | /
CC/C(C)=C1\SC(N2CCN(c3cccc(C(F)(F)F)c3)CC2)=NC1=O | 3 | -5 | 33* | -2 | 1 | 1 | 31*
Cc1cc2c(NC(=O)Nc3ccccc3)cccc2nn1 | -5 | 0 | 35* | -1 | -1 | -1 | 36*
O=C(CN1CCN(S(=O)(=O)N2CCCCCC2)CC1)Nc1ccc(Br)cc1 | -2 | 5 | 7 | -3 | 1 | / | /
CCOc1ccc2nc(NC(=O)CN3CCN(c4ccccn4)CC3)sc2c1 | -2 | 0 | 5 | 4 | 0 | -4 | /
Cc1c(NC(=O)/C=C/c2cn(-c3ccccc3)nc2-c2ccc(F)cc2)c(=O)n(-c2ccccc2)n1C | -8 | -6 | 31* | -1 | -7 | / | 30*
Cc1ccc(NC(=O)CCC(=O)OCC(=O)c2ccc(Oc3ccc([N+](=O)[O-])cc3)cc2)c(C)c1 | 0 | 4 | 29* | 2 | 0 | -10 | 26*
Cc1ccc(S(=O)(=O)N(C)c2ccc(OC(=O)CN3C(=O)NC4(CCCC4)C3=O)cc2)cc1C | -1 | 5 | -3 | -11 | 1 | / | /
Cc1cccc(NC(=O)Cn2cnc3c(oc4ccccc43)c2=O)c1C | -2 | 1 | -1 | -2 | -2 | 2 | /
Cc1cc(C)nc(Sc2ccc(C=O)cc2[N+](=O)[O-])n1 | 0 | 5 | 7 | 6 | -2 | 1 | /
CCCOc1ccc(-c2csc3ncn(Cc4ccc(C(=O)O)cc4)c(=O)c23)cc1 | -5 | -8 | 30* | 0 | -2 | -6 | 33*
O=C(c1cc(-c2cccs2)on1)N1CCN(c2ccc(F)cc2)CC1 | 6 | -1 | 28* | -2 | 1 | 1 | 27*
CC(C)(C)c1ccc(C(=O)N2CCC(NC(=O)c3ccccc3)CC2)cc1 | -2 | -3 | 39* | 1 | 1 | / | 37*
Cc1cccc(-c2oc3ccc(-c4ccc5c(c4)OCO5)cc3c2/C=C/c2ccc(N)cc2)c1 | -4 | 6 | 0 | -9 | 7 | / | /
COc1ccc(NC2=NCCC(=O)N2Cc2cccs2)cc1 | 2 | 2 | 27* | 1 | 4 | 1 | 21
COc1cccc(C(=O)NC(=S)N2CCN(c3ccc(C(F)(F)F)cc3[N+](=O)[O-])CC2)c1 | 3 | 5 | 65* | -6 | -2 | 0 | 52* | LYPLA2 ABPP=13
CC/C(=N\NC(=O)c1csc(C)c1C)c1cccs1 | 1 | -1 | 0 | 1 | 4 | -1 | /
O=[N+]([O-])c1cc(-n2cnnn2)ccc1N1CCC(Cc2ccccc2)CC1 | 2 | 8 | 28* | -3 | 7 | -1 | 34*
O=C(COC(=O)Cc1ccc(Br)cc1)NCc1ccc(F)cc1 | -2 | -1 | -2 | 1 | 0 | -6 | /
